# Compound activity (PubChem)
# ABHD4 inh: ABHD4 (mouse) inhibition, primary FP screen. purified mABHD4, FP-Rh probe fluorescence polarization. inhibition, % at 8.92 µM. 370,000 tested, 0.54% active. AID 720543;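 active = inhibition exceeding the mean over every tested compound plus 3 SD, cut at about 30% in these data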;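 also: 0% = plate median of compound wells and 100% = S159A mutant with DMSO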
#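 Assay system: Wild-type mouse ABHD4 protein | Medium: HEPES pH 7.0 buffer, 150 mM NaCl, 0.01% Pluronic F-127 | Incubation: Enzyme–compound pre-incubation 45 min, then probe 60 min, both 25 °C | Technique: Fluorescence polarization with parallel and perpendicular emission, 525/598 nm | Evaluation: % inhibition of FP-Rh probe binding versus controls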
# HTRA1 inh: inhibitors of human serine peptidase HTRA1 | recombinant HTRA1, FP-rhodamine activity-based probe, fluorescence polarization | inhibition, % at 5.96 µM | 340,000 tested, 0.5% active | AID 504803; in the data active = inhibition above about 36%;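 also: 0% = enzyme with DMSO and 100% = wells lacking enzyme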
# Tn6 DDE FP: disrupts Tn6 cyclic peptide binding to fibrin D-Dimer-E complex. Fibrin DD(E) TRITC-Tn6 fluorescence polarization displacement. inhibition, % at 8.3 µM. 370,000 tested, 0.21% active. AID 720509;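 active = inhibition above a per-campaign cutoff: mean of compounds within control limits plus 3 SD, cut at about 15% in these data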;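 also: 0% = median of all compound wells on the plate and 100% = blocking peptide control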
# SIAE inh: human SIAE inhibition, primary screen | SIAE FP-Rh probe binding, fluorescence polarization | inhibition, % at 9.66 µM | 370,000 tested, 0.69% active | AID 1053197;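 active = inhibition above a cutoff: mean of compounds within the control limits plus 3 SD of those, cut at about 17% in these data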;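 also: 0% = plate median of compound wells and 100% = probe without SIAE protein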
# Target sequence (Q9HAT2 whole entry, looked up): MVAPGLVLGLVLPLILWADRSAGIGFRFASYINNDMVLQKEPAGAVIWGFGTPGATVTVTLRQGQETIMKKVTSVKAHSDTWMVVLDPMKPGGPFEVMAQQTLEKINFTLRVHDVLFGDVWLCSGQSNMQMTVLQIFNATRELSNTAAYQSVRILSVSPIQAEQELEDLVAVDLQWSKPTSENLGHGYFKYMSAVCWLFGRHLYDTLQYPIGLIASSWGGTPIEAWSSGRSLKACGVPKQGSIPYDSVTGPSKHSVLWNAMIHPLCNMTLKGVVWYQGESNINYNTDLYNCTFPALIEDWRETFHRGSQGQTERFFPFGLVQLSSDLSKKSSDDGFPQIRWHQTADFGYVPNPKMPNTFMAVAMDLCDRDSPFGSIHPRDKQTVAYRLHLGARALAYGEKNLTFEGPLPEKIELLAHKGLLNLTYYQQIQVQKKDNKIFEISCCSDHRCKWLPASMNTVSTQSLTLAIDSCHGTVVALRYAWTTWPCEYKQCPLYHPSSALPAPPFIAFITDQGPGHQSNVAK
# Tn7 DDE FP: disrupts Tn7 cyclic peptide binding to fibrin D-Dimer-E complex | P02675 | FP displacement of FITC-Tn7 peptide from fibrin DD(E); 0% = median of compound wells per plate | inhibition, % at 8.3 µM | 370,000 tested, 0.13% active | AID 720508;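 active = inhibition above the mean of compounds falling within the control limits plus 3 SD of them, cut at about 14% in these data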;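 also: 0% = plate median of compound wells and 100% = 10 µM Aha-Tn7 peptide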
#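 Test system: human clot-derived fibrin DD(E) complex / Quantity: 2 µM final DD(E) protein / Incubation: 10 min plus 3 h, room temperature / Measured by: fluorescence polarization / Benchmarks: high control of 10 µM Aha-Tn7 peptide / Replicates: singlicate testing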
# TCR-CD3 inh: human TCR-CD3 binding inhibition | TAMRA-labeled TCR probe fluorescence, biochemical | inhibition, % at 9.4 µM | 360,000 tested, 0.37% active;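 also: recombinant mutant TCR 2C K166C tagged with TAMRA read by polarization; 0% = receptor in buffer alone and 100% = receptor with positive control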
# HTRA1 inh conf: confirmation of human HTRA1 inhibitors. recombinant HTRA1, FP-rhodamine activity-based probe, fluorescence polarization. 1,600 tested, 66% active. shares compounds with HTRA1 inh. inhibition, % at 5.96 µM;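 active = mean inhibition over three repeats above a set limit taken from the earlier primary screen, cut at about 37% in these data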;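 also: 0% = HTRA1 with DMSO and 100% = wells lacking HTRA1; inhibitors block probe binding so polarization drops and inhibition rises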
# BSA TAMRA ctr: counter-screen for TCR-CD3 interaction inhibitors: BSA probe; shares compounds with TCR-CD3 inh; 1,200 tested, 10% active; AID 652035; TAMRA-labeled BSA probe fluorescence counterscreen; inhibition, % at 9.4 µM; in the data active = inhibition above about 23%;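 also: 0% = buffer low control and 100% = reference high control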
# TCR-CD3 inh conf: TCR-CD3 interaction inhibition, confirmation; shares compounds with TCR-CD3 inh; TAMRA-labeled TCR probe fluorescence binding assay; inhibition, % at 9.4 µM; 1,200 tested, 48% active; AID 652036
# ABHD4 confirm: confirmation of mouse ABHD4 inhibitors; purified mABHD4, FP-Rh probe fluorescence polarization; inhibition, % at 8.92 µM; 1,800 tested, 55% active; shares compounds with ABHD4 inh;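 active = mean inhibition across replicates above the hit cutoff set in the primary screen, cut at about 30% in these data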;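 also: 0% = wild-type ABHD4 with DMSO and 100% = catalytically dead S159A mutant with DMSO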
# Starred values were filed as active, the others as inactive; / = no result given; + = active, no number. Most compounds without a hit are left out; they make up all but 1.8% or so of the library. Rule as the data show it, unless noted: active = inhibition above about 19%; inactive = the rest.
SMILES,ABHD4 inh,HTRA1 inh,Tn6 DDE FP,SIAE inh,Tn7 DDE FP,TCR-CD3 inh,HTRA1 inh conf,ABHD4 confirm,others
NC(=S)NNc1cccc2cccnc12,32*,46*,-13,6,-5,19*,27,52*,BSA TAMRA ctr=-5;TCR-CD3 inh conf=3
CC(=O)CC[C@H]1CC[C@]2(CCCN(Cc3nccn3C)C2)O1,1,/,-1,7,-6,/,/,/,
CCOC(=O)c1c2c(n(Cc3ccccc3)c1C)C(=O)C(=O)c1ccccc1-2,39*,46*,-4,13,10,10,43*,54*,
Oc1cc(Br)ccc1C=Nc1ccc(N2CCCCC2)cc1,36*,52*,-3,3,-1,5,14,13,
O=C(O)CSc1cc(NS(=O)(=O)c2ccc(Br)cc2)c2ccccc2c1O,49*,46*,-8,13,3,-5,18,49*,
Cc1cc(SCC(=O)N/N=C/c2ccc(O)c(O)c2)nc2ccccc12,35*,78*,-3,3,-17,26*,74*,31*,BSA TAMRA ctr=-10;TCR-CD3 inh conf=39*
c1cc2c3c(cccc3c1)NN=N2,33*,37*,-6,8,-8,-1,33,27,
Clc1ccc([C@H]2OC[C@@]3(CNCCc4c[nH]c5ccccc45)CS[C@H](c4ccc(Cl)cc4)N23)cc1,3,/,3,6,-8,/,/,/,
COC(=O)[C@]12C[C@H](CC(=O)N3CCCCC3)C(=O)N(CCC3=CCCCC3)C1=C[C@H](C(C)C)O[C@@H]2C1CC1,2,/,9,2,-3,/,/,/,
O=C(Nc1ccc(N2CCOCC2)cc1)c1ccc2nc(-c3ccco3)c(-c3ccco3)nc2c1,12,0,-1,-6,6,0,/,/,
COc1ccc(/C=N\NC(=O)/C(=C\Nc2nccc(C)n2)NC(=O)c2ccccc2)cc1,14,-8,-2,0,0,-2,/,/,
COc1ccc(S(=O)(=O)/N=C2/NC(=O)/C(=C/c3ccco3)S2)cc1,29,3,1,-23,-2,12,/,/,
CCC[C@@H](/C=C/C(=O)OC(C)(C)C)Sc1ccc(C(C)(C)C)cc1,1,/,3,4,2,/,/,/,
Oc1ccccc1CNc1cccc2cccnc12,47*,39*,10,15,2,-8,5,-11,
O=C1c2cc(O)cc(O)c2C(=O)c2c1cc(O)c([C@@H](CO)CCO)c2O,56*,39*,-12,10,-7,6,20,51*,
N#C/C(=C\c1ccc(O)c(O)c1)C(=O)Nc1ccccc1,73*,68*,4,10,0,12,177*,43*,
CCOC(=O)[C@]12CCCC3=C1N(CCC3)C(=O)[C@@H](CC(=O)N1CCN(C(=O)C3CC3)CC1)C2,3,/,-2,-4,1,/,/,/,
Cc1ccc(N2NC(=O)/C(=C\c3cc4c(cc3[N+](=O)[O-])OCO4)C2=O)cc1C,47*,63*,0,17,-7,-1,37*,47*,
COCc1cc(C)nc(SCC(=O)Nc2ccc3c(c2)OCCO3)c1C#N,-5,2,2,-1,-12,-4,/,/,
Cc1cccc(Cn2cc(COC(=O)Nc3ccc(F)cc3)nn2)c1,-4,/,-9,6,-7,/,/,/,
Cc1cc(N2CCNC[C@@H]2C)ccc1N1CCN(Cc2ccccc2)[C@H](C)C1,6,/,2,8,1,8,/,/,
CCN1Cc2nnn(Cc3ccccc3)c2-c2cc(N3CCCC3)ccc2S1(=O)=O,23,/,1,3,-5,/,/,/,
O=C(NCCc1ccccc1)OCc1cn(Cc2ccccc2F)nn1,0,/,-2,-1,-8,/,/,/,
O=C(NN1C(=O)/C(=C/C=C/c2ccco2)SC1=S)c1ccccc1O,31*,40*,-3,10,-9,0,19,-26,
CC(Nc1cccc2ccccc12)C(=O)N/N=C/c1ccccn1 (configuration not stated),48*,46*,3,9,1,-5,5,16,
SMILES,ABHD4 inh,HTRA1 inh,Tn6 DDE FP,SIAE inh,Tn7 DDE FP,TCR-CD3 inh,HTRA1 inh conf,ABHD4 confirm,others
Oc1ccc(-c2nc(-c3ccc(O)c(O)c3)cs2)cc1,33*,55*,0,11,8,-3,55*,32*,
CC(C)N1CCC1(C)C(=O)Nc1ccc(-n2cccc2)cc1 (configuration not stated),3,/,6,0,4,1,/,/,
c1ccc(-c2nc3ccccc3[nH]2)nc1,6,21,-6,-8,-4,10,/,/,
Cc1ccc2nc(/C(C#N)=C/c3ccc(O)c(O)c3)[nH]c2c1,55*,67*,-5,16,-4,11,92*,52*,
Oc1[nH]c2ccccc2c1N=Nc1nc2ccccc2s1,-6,11,-6,-1,8,-2,/,/,
NS(=O)(=O)c1ccc(N=Nc2c(O)c(C(=O)O)cc3ccccc23)cc1,49*,45*,-14,9,9,-5,9,20,
Cc1cc(/C=N/Nc2ccc([N+](=O)[O-])cn2)c(C)n1-c1ccc(C(=O)O)cc1,41*,41*,1,17,-2,3,12,59*,
COc1cc2c(cc1OC)C(=O)C(c1ccc3c(c1)OCO3)CC2 (configuration not stated),0,-2,9,2,-14,0,/,/,
CCOC(=O)c1cccc(NC(=O)CN(C)S(=O)(=O)c2ccco2)c1,3,/,4,-3,-3,/,/,/,
Oc1cc(CNC2CCCCC2)c(O)cc1CNC1CCCCC1,38*,48*,-4,3,2,6,64*,56*,
CC(=O)N1CCN(c2ccc(NCc3ccc(C)s3)cc2)CC1,22,24,4,17,3,-3,/,/,
O=C(Nc1ccccc1Cl)Nc1ccccc1Cl,-1,-4,0,-7,5,0,/,/,
